We go through 11 molecules from ChEMBL document CHEMBL1129642, “Design, synthesis, and evaluation of 2 beta-alkenyl penam sulfone acids as inhibitors of beta-lactamases” (J Med Chem, 1996).

SMILES strings stand for the structures. Active and inactive are the calls of the source. No cut-off for these calls is given here. A value given as a limit tells only on which side of the number the result lay.

The test system of one assay is Bacillus licheniformis. The experiment in a line: Compound was tested for inhibition of Bacillus licheniformis 749/C, class A of beta-Lactamases. Type of assay: functional, organism-based.
Assay [1] relates to Citrobacter freundii. In words: Compound was tested for inhibition of Citrobacter freundii 1928 in combination with Ceftriaxone; Not active. Type of assay: functional, organism-based. In short, it runs like this:
(§1)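 MICs determined by serial 2-fold dilution in Mueller-Hinton broth with an inoculum of approximately 10⁵ cfu/mL. The test compound was combined with ceftriaxone.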

Assay [2] concerns Enterobacter cloacae. The experiment in a line: Compound was tested for inhibition of Ent. cloacae 908R in combination with Ceftriaxone. Type of assay: functional. In short, it runs like this:
as §1

The subject of assay [3] is Pseudomonas aeruginosa. The experiment in a line: Compound was tested for inhibition of Pseudomonas aeruginosa 18SH in combination with Ceftriaxone. Type of assay: functional. Summed up: as §1
Assay [4] can be described thus: (§2) Compound was tested for inhibition of TEM-3, class A of beta-lactamases. Type of assay: functional, Escherichia coli.
Assay [5] is described as follows: (§3) Compound was tested for inhibition of pTEM-3 from Escherichia coli in combination with Ceftriaxone. Type of assay: functional. Summed up: as §1
Assay [6] is described as follows: (§4) Compound was tested for inhibition of pTEM-4 from Escherichia coli in combination with Ceftriaxone. Type of assay: functional. Summed up: as §1
A short description of assay [7]: (§5) Compound was tested for inhibition of TEM-1, class A of beta-lactamases. Type of assay: functional, Escherichia coli.
Assay [8] addresses Beta-lactamase (Escherichia coli K-12, UniProt P00811). The experiment in a line: Compound was tested for inhibition of Escherichia coli AmpC, class C of Beta-lactamase.
Assay [9] concerns the target Beta-lactamase (Bacillus licheniformis, UniProt P00808). In words: Compound was tested for inhibition of Bacillus licheniformis 749/C, class A of Beta-lactamase.
The target in assay [10] is Beta-lactamase (Pseudomonas aeruginosa (strain ATCC 15692 / PAO1 / 1C / PRS 101 / LMG12228), UniProt P24735). In words: Compound was tested for inhibition of Pseudomonas aeruginosa 18SH, class C of Beta-lactamase.
Chain of Beta-lactamase (Pseudomonas aeruginosa (strain ATCC 15692 / PAO1 / 1C / PRS 101 / LMG12228), UniProt P24735) (P24735 whole entry): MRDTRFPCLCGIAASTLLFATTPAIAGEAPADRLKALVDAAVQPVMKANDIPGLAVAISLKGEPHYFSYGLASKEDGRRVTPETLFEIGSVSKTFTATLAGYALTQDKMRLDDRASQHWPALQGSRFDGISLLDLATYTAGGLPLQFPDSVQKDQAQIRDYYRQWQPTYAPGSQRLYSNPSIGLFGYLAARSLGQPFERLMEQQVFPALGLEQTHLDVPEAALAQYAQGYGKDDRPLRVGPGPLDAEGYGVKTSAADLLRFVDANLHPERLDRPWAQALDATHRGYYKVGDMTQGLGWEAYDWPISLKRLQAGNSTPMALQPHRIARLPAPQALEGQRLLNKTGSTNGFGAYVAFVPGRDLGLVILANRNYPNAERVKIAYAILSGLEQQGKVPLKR
In assay [11] the target is Beta-lactamase (Citrobacter freundii, UniProt P05193). In words: Compound was tested for inhibition of Citrobacter freundii 1928, class C of Beta-lactamase.
Chain of Beta-lactamase (Citrobacter freundii, UniProt P05193) (P05193 whole entry): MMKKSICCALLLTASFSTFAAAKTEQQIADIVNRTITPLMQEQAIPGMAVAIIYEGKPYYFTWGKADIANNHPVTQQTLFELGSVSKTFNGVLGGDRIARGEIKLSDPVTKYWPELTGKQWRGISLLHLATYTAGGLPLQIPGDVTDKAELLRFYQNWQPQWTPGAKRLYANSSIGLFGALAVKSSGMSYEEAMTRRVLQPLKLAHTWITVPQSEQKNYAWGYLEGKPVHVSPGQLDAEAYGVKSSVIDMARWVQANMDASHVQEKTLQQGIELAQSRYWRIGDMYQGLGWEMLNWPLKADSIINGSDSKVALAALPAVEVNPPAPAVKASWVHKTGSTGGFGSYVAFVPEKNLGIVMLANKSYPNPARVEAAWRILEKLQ
In assay [12] the test system is Citrobacter freundii. In words: Compound was tested for inhibition of Citrobacter freundii 1928 in combination with Ceftriaxone. Type of assay: functional. In short, it runs like this:
as §1

Assay [13] deals with Penicillin-binding protein 4 (Staphylococcus aureus, UniProt P72355). In words: Compound was tested for inhibition of Penicillin-binding protein 4 from Staphylococcus aureus (Schoch).
Chain of Penicillin-binding protein 4 (P72355 whole entry): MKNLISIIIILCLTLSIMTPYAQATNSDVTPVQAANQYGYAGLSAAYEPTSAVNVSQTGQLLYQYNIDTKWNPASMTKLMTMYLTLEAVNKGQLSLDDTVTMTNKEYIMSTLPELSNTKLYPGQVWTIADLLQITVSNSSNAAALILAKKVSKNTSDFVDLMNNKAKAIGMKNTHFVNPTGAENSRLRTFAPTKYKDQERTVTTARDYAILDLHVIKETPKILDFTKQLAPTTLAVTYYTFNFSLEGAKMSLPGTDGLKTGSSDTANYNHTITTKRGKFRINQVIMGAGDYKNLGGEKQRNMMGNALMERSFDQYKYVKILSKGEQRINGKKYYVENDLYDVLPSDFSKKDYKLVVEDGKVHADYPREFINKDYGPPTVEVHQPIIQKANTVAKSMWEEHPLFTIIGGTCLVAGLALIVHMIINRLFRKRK
A short description of assay [14]: Compound was tested for inhibition of Penicillin-binding protein 2x from Streptococcus pneumoniae. Summed up:
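S. pneumoniae PBP 2x was assayed as recombinant soluble protein. IC₅₀ values are reported in µM.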

For assay [15], the target named is T1, Penicillin-binding protein 1B (Escherichia coli K-12, UniProt P02919).
T1 sequence (P02919 whole entry): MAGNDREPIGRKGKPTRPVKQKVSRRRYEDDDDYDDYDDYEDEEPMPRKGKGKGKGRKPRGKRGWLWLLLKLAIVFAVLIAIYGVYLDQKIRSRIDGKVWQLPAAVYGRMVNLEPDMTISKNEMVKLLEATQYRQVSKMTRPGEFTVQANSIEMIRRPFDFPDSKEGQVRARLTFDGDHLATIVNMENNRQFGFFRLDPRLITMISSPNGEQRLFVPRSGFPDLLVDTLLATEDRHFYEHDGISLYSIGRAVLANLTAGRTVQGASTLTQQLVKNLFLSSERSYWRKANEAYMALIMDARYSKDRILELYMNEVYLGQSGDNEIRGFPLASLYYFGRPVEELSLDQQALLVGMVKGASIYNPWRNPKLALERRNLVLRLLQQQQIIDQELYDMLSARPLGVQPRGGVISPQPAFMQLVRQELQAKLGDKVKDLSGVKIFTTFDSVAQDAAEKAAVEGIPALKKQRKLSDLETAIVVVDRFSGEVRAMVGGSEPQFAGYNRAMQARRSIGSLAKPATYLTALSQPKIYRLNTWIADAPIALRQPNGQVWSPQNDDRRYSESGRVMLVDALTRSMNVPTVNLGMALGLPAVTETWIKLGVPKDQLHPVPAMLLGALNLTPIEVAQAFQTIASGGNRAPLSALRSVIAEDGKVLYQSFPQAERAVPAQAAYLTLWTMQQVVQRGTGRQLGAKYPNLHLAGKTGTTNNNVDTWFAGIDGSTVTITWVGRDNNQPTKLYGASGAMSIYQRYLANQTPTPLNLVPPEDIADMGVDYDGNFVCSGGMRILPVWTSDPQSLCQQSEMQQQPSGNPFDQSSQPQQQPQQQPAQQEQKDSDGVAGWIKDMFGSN
In words: Compound was tested for inhibition of Penicillin-binding protein 1b from Escherichia coli. In short, it runs like this: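 Penicillin binding was assayed on membrane fragments from E. coli W3110 or S. aureus Schoch, using ¹⁴C-labeled benzylpenicillin as the probe. IC₅₀ values are reported in µM.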

Assay [16] can be described thus: Compound was tested for inhibition of Penicillin-binding protein 1 from Staphylococcus aureus (Schoch).
A short description of assay [17]: as §5. More on the design: species or system Escherichia coli.
The nature of assay [18]: as §2. More on the design: species or system Escherichia coli.
The subject of assay [19] is Escherichia coli. The description is as §3. In short, it runs like this: as §1
Assay [20] has as its system Escherichia coli. Described as §4. Summed up: as §1
The subject of assay [21] is Citrobacter freundii. In words: (§6) Compound was tested for inhibition of Citrobacter freundii 1928 in combination with Ceftriaxone (expressed in MIC). Type of assay: functional, organism-based. Summed up: as §1
For assay [22], the system named is Enterobacter cloacae. The experiment in a line: Compound was tested for inhibition of Ent. cloacae 908R in combination with Ceftriaxone (expressed in MIC). Type of assay: functional, organism-based. In short, it runs like this:
as §1

In assay [23] the test system is Pseudomonas aeruginosa. The experiment in a line: Compound was tested for inhibition of Pseudomonas aeruginosa 18SH in combination with Ceftriaxone (expressed in MIC). Type of assay: functional, organism-based. Summed up:
as §1

The nature of assay [24]: Compound was tested for inhibition of pTEM-3 from Escherichia coli in combination with Ceftriaxone (expressed in MIC). In short, it runs like this:
as §1

Assay [25] can be described thus: Compound was tested for inhibition of pTEM-4 from Escherichia coli in combination with Ceftriaxone; NA = Not active. Summed up:
as §1

Assay [26] deals with Citrobacter freundii. The description is as §6. Type of assay: functional, organism-based. The source holds these as a separate data set.

Chain of Beta-lactamase (Bacillus licheniformis, UniProt P00808) (P00808 whole entry): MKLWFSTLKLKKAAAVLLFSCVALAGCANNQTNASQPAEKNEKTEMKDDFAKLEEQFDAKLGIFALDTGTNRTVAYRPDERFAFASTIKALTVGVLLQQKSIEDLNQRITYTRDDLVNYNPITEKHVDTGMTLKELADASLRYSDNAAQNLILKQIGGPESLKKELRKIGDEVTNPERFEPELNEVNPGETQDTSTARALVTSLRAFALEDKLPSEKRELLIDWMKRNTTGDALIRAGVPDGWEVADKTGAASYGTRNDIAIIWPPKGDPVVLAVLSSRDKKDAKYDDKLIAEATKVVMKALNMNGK
Chain of Beta-lactamase (Escherichia coli K-12, UniProt P00811) (P00811 whole entry): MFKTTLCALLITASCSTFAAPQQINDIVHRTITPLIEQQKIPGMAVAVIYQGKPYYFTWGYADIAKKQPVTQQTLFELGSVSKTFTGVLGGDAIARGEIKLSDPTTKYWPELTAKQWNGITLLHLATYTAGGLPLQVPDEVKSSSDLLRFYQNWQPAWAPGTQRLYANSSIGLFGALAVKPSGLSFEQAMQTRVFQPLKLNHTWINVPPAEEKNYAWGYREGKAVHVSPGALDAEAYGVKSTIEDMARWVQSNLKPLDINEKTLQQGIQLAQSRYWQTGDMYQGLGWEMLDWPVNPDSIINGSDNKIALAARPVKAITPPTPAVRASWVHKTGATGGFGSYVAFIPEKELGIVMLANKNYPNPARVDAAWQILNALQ

For the molecule `C[C@]1(C=CC(N)=O)[C@H](C(=O)O)N2C(=O)C[C@H]2S1(=O)=O`, the values for the half-inhibitory concentration (IC50) (in the assay with Bacillus licheniformis; in assay [4]; in assay [7]) were 6 µM, 0.054 µM and 13 µM, respectively. Further, in the assay with Citrobacter freundii [1], the NA entry is “inactive”. For the same molecule, the MIC in the assay with Enterobacter cloacae [2] is 8 mg/L; in the assay with Pseudomonas aeruginosa [3] it was 16 mg/L; in assay [5], less than 0.25 mg/L; in assay [6], 0.5 mg/L.
As for `C[C@]1(/C=C\c2ccccn2)[C@H](C(=O)[O-])N2C(=O)C[C@H]2S1(=O)=O.[Na+]`, the IC50 at Beta-lactamase [8] is 46 µM; against Beta-lactamase [9], 2.3 µM; on Beta-lactamase [10], 15 µM; at Beta-lactamase [11] it was 1 µM; in assay [13], 15 µM; in assay [14], 4.5 µM. For the same molecule, the concentration for half-maximal inhibition (IC50) in assay [15] is more than 10000 µM; in assay [16], 15 µM; in assay [17], 19 µM; in [18] it was 0.092 µM. Besides, the MIC in the assay on Citrobacter freundii [12] is 8 mg/L; in the assay on Enterobacter cloacae [2], 32 mg/L; in the assay with Pseudomonas aeruginosa [3] it was more than 16 mg/L; with Escherichia coli [19] it was 1 mg/L; with Escherichia coli [20], 4 mg/L.
Consider `CCOC(=O)/C=C\[C@@]1(C)[C@H](C(=O)O)N2C(=O)C[C@H]2S1(=O)=O`, for which the concentration for half-maximal inhibition (IC50) at Beta-lactamase [8] is 61 µM; against Beta-lactamase [9] it was 2.9 µM; against Beta-lactamase [10], 15 µM; in assay [17], 14 µM; in assay [18] it was 0.46 µM. The MIC in the assay on Citrobacter freundii [21] was 4 mg/L; with Enterobacter cloacae [22], 8 mg/L; with Pseudomonas aeruginosa [23] it was more than 16 mg/L; in [24], less than 0.25 mg/L; in [25] it was “Not Active”.
For `CON(C)C(=O)/C=C\[C@@]1(C)[C@H](C(=O)[O-])N2C(=O)C[C@H]2S1(=O)=O.[Na+]`, the IC50 with Bacillus licheniformis stood at 4.4 µM; in [4], 0.18 µM; in assay [7] it was 12 µM. Moreover, the MIC with Citrobacter freundii [12] is 8 mg/L; in the assay on Enterobacter cloacae [2], 16 mg/L; in the assay on Pseudomonas aeruginosa [3], more than 16 mg/L; in assay [5], 0.5 mg/L; in assay [6], 2 mg/L.
Turning to `C[C@]1(C=CCO)[C@H](C(=O)[O-])N2C(=O)C[C@H]2S1(=O)=O.[Na+]`, the results for the IC50 (in the assay with Bacillus licheniformis; in assay [4]; in [7]) were 3.6 µM, 0.6 µM and 6.5 µM, respectively. Also, the MIC in the assay with Citrobacter freundii [12] was 8 mg/L; with Enterobacter cloacae [2], 8 mg/L; in the assay with Pseudomonas aeruginosa [3] it was 16 mg/L; in assay [5], 0.5 mg/L; in assay [6], 2 mg/L.
On to `C[C@]1(/C=C\c2cncs2)[C@H](C(=O)[O-])N2C(=O)C[C@H]2S1(=O)=O.[Na+]`, for which the IC50 at Beta-lactamase [8] is 2.7 µM; against Beta-lactamase [9] it was 0.54 µM; against Beta-lactamase [10], 8.9 µM; on Beta-lactamase [11], 0.41 µM; in assay [14], 4.8 µM; in assay [15], more than 10000 µM. For the same molecule, the results for the IC50 in assay [17] and in assay [18] were 13 µM and 0.054 µM, respectively. The MIC is 16 mg/L in the assay with Citrobacter freundii [12]; 16 mg/L with Enterobacter cloacae [2]; more than 16 mg/L in the assay with Pseudomonas aeruginosa [3]; 0.5 mg/L in the assay with Escherichia coli [19]; 4 mg/L in the assay on Escherichia coli [20].
With `C[C@]1(/C=C\C(N)=O)[C@H](C(=O)O)N2C(=O)C[C@H]2S1(=O)=O`, the values for the IC50 (with Bacillus licheniformis; in assay [4]; in [7]) were 3.4 µM, 0.13 µM and 1.2 µM, respectively. The MIC in the assay with Citrobacter freundii [12] came out at 2 mg/L; in the assay with Enterobacter cloacae [2], 4 mg/L; in the assay on Pseudomonas aeruginosa [3], 4 mg/L; in [5], 0.25 mg/L; in assay [6] it was 2 mg/L.
As to `C[C@]1(/C=C/c2cncs2)[C@H](C(=O)O)N2C(=O)C[C@H]2S1(=O)=O`, the IC50 at Beta-lactamase [8] was 45 µM; at Beta-lactamase [9], 5.4 µM; at Beta-lactamase [10], 0.54 µM; at Beta-lactamase [11], 1.3 µM; in [14], 50 µM; in [15], more than 10000 µM. In addition, the results for the IC50 in [17] and in assay [18] were 8.5 µM and 0.16 µM, respectively. Further, the MIC with Citrobacter freundii [12] is 8 mg/L; in the assay on Enterobacter cloacae [2], more than 16 mg/L; in the assay on Pseudomonas aeruginosa [3], 16 mg/L; in the assay on Escherichia coli [19], 1 mg/L; in the assay with Escherichia coli [20], 4 mg/L.
For `C[C@]1(/C=C/c2nnco2)[C@H](C(=O)[O-])N2C(=O)C[C@H]2S1(=O)=O.[Na+]`, the IC50 in the assay on Bacillus licheniformis was found to be 1.7 µM; in assay [4], 0.22 µM; in [7], 12 µM. Also, the MIC was found to be 4 mg/L with Citrobacter freundii [12]; 8 mg/L in the assay on Enterobacter cloacae [2]; 16 mg/L in the assay with Pseudomonas aeruginosa [3]; 0.5 mg/L in [5]; 2 mg/L in assay [6].
With `C[C@]1(/C=C\Cl)[C@H](C(=O)[O-])N2C(=O)C[C@H]2S1(=O)=O.[Na+]`, the IC50 with Bacillus licheniformis was 6.6 µM; in assay [4] it was 0.06 µM; in assay [7], 5.6 µM. Also, the MIC amounted to 4 mg/L in the assay with Citrobacter freundii [12]; 4 mg/L with Enterobacter cloacae [2]; 4 mg/L in the assay on Pseudomonas aeruginosa [3]; 0.25 mg/L in [5]; 1 mg/L in assay [6].
`C[C@]1(/C=C\C#N)[C@H](C(=O)O)N2C(=O)C[C@H]2S1(=O)=O` returned a half-inhibitory concentration (IC50) with Bacillus licheniformis of 0.32 µM. Further, the MIC turned out to be 2 mg/L with Citrobacter freundii [26], 4 mg/L in the assay on Enterobacter cloacae [22] and 16 mg/L in the assay with Pseudomonas aeruginosa [23].
